The text below walks through data of ChEMBL document CHEMBL4190227, “Syntheses, toxicities and anti-inflammation of H2S-donors based on non-steroidal anti-inflammatory drugs” (Eur J Med Chem, 2017).

Active and inactive are the calls of the source. No cut-off for these calls is given here.

Series [1] concerns RAW264.7. The series can be described thus: Antiinflammatory activity in mouse RAW264.7 cells assessed as increase in LPS-induced IL10 levels at 10 to 100 uM incubated for 24 hrs post LPS induction by ELISA. Format: functional, cell-based. Put shortly: (§1)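 LPS (1 μg/mL) for 4 h, then compound at 10, 50, 100 μM for 24 h; cells lysed in RIPA, spun 12,000×g 10 min, protein normalised by BCA to 0.1 mg/mL; target (TNF-α, HO-1, IL-10 or COX-2) quantified by sandwich ELISA kit with mouse-specific polyclonal antibodies; four independent experiments.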
A general note: An ELISA detects its analyte on a solid surface through an enzyme-linked reagent.

The species named for series [2] is Danio rerio. The series can be described thus: Toxicity in AB zebrafish embryo assessed as reduction in hatching rate of embryos at 5 to 20 uM measured at 48 hrs post fertilization by dissecting light microscopic analysis. Format: organism-based. The note with it: in vivo. Put shortly:
(§2)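 AB embryos exposed from 4 to 72 hpf to compound (0.5–20 μM) or DMF vehicle (1:1000), one embryo per well; hatch rate scored at 48 hpf; n=100 per group in three replicates; three independent experiments, mean ± SD.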

Series [3] deals with RAW264.7. Nature of the series: Antiinflammatory activity in mouse RAW264.7 cells assessed as increase in LPS-induced HO-1 expression incubated for 24 hrs post LPS induction by ELISA. Type of series: functional, cell-based. In outline:
as §1

Series [4] concerns HepG2. The series can be described thus: Cytotoxicity against human HepG2 cells assessed as reduction in cell survival after 24 hrs by MTT assay. Format: cell-based. The note with it: HepG2, 24 h. A general note: Tetrazolium assays rely on reduction of a dye to a coloured formazan, in cell work by metabolically active cells.
Series [5] is filed under the species Danio rerio. Nature of the series: Effect on locomotor activity in wild type AB zebrafish larvae assessed as decrease in total swimming distance at 10 uM measured for 5 mins at 144 hrs post fertilization by visible light test. The note with it: in vivo. Format: ADME, organism-based.
The species entered for series [6] is Danio rerio. Nature of the series: Toxicity in AB zebrafish embryo assessed as reduction in hatching rate of embryos measured at 48 hrs post fertilization by dissecting light microscopic analysis. Format: organism-based. The note with it: in vivo. Put shortly: as §2
For series [7], the species on record is Danio rerio. Nature of the series: Toxicity in AB zebrafish embryo assessed as reduction in embryonic spontaneous movement frequency per minute at 0.5 uM measured at 24 hrs post fertilization by stereoscopic dissecting light microscopic analysis. Type of series: organism-based. The note with it: in vivo. Put shortly:
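AB embryos exposed from 4 to 24 hpf to compound (0.5–20 μM) or DMF vehicle (1:1000); ten embryos per group chosen randomly; spontaneous movement recorded under stereoscopic dissecting microscope, frequency per min counted at 24 hpf; three independent experiments, mean ± SD.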

For series [8], the species on record is Danio rerio. Nature of the series: Toxicity in AB zebrafish embryo assessed as reduction in number of embryos alive at 120 hrs post fertilization by dissecting light microscopic analysis. Type of series: organism-based. The note with it: in vivo. In outline:
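Wild-type AB embryos, 100 per group split into three replicates, one per well in 200 μL test solution, plates sealed; DMF vehicle control (1:1000); mortality recorded at 24–168 hpf intervals; three independent experiments, mean ± SD.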

The subject of series [9] is L02. The series can be described thus: Cytotoxicity against human LO2 cells assessed as reduction in cell survival after 24 hrs by MTT assay. The note with it: L02, 24 h. Type of series: cell-based.
The species entered for series [10] is Danio rerio. Nature of the series: Effect on locomotor activity in wild type AB zebrafish larvae assessed as decrease in total swimming distance at 0.5 to 1 uM measured for 5 mins at 144 hrs post fertilization by visible light test. Format: ADME, organism-based. To be noted: in vivo.
Series [11] has as its system RAW264.7. Nature of the series: Antiinflammatory activity in mouse RAW264.7 cells assessed as reduction in LPS-induced TNFalpha levels incubated for 24 hrs post LPS induction by ELISA. Format: functional, cell-based. In outline: as §1
For series [12], the system named is RAW264.7. Nature of the series: Antiinflammatory activity in mouse RAW264.7 cells assessed as increase in LPS-induced HO-1 expression at 100 uM incubated for 24 hrs post LPS induction by ELISA relative to contol. Format: functional. In outline: as §1
Series [13] relates to RAW264.7. The series can be described thus: Antiinflammatory activity in mouse RAW264.7 cells assessed as increase in IL10 levels at 10 to 100 uM measured after 24 hrs in absence of LPS by ELISA. Format: functional, cell-based. Put shortly: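 Macrophages exposed 24 h to 10, 50, 100 μM without LPS; lysates (RIPA, 12,000×g spin) normalised by BCA to 0.1 mg/mL protein; IL-10 measured by mouse-specific sandwich ELISA kit; four independent experiments, mean ± SD.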

For series [14], the species on record is Danio rerio. Nature of the series: Toxicity in AB zebrafish embryo assessed as effect on hatching rate of embryos at 0.5 to 1 uM measured at 48 hrs post fertilization by dissecting light microscopic analysis. To be noted: in vivo. Format: organism-based. In outline:
as §2

Series [15] concerns the target T1, Nitric oxide synthase, inducible (Mus musculus) (UniProt P29477).
T1 sequence (whole entry): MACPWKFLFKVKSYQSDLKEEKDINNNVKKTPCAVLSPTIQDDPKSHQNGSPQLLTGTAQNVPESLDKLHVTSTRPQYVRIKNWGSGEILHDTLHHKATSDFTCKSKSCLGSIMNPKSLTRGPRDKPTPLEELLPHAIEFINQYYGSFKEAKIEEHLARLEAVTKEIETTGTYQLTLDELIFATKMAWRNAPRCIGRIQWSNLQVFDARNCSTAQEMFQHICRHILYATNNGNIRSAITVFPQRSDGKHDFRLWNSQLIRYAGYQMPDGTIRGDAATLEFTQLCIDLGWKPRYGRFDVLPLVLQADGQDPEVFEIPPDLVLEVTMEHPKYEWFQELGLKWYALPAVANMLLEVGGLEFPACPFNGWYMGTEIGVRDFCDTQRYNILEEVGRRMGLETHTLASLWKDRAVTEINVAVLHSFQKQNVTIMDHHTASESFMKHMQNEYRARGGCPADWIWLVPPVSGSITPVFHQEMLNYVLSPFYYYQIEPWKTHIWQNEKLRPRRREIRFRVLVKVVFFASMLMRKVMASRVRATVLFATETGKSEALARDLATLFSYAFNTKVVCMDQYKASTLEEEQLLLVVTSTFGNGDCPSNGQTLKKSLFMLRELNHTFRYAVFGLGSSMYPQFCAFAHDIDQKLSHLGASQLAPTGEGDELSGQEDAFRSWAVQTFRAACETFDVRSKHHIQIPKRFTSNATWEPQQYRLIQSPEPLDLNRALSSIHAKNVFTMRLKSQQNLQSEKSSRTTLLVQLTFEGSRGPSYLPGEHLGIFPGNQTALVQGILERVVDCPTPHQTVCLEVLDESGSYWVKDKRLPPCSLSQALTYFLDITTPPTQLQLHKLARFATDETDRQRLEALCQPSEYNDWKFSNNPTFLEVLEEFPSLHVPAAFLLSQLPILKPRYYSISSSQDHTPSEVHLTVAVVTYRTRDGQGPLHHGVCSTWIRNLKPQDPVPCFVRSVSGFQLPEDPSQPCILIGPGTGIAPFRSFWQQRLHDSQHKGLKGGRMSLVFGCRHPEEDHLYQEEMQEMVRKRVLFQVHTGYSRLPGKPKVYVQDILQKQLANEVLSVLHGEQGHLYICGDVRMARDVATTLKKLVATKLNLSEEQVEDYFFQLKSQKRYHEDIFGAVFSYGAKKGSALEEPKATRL
Nature of the series: Inhibition of iNOS in mouse RAW264.7 cells assessed as reduction in LPS-induced NO production administered for 24 hrs post LPS induction by Griess method. Format: cell-based. Put shortly:
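RAW264.7 cells stimulated with LPS 1 μg/mL for 4 h, then compound (10, 50, 100 μM) for 24 h; culture medium reacted with Griess reagents I and II, absorbance 570 nm; nitrite from sodium nitrite standard curve (0–100 μM in medium); four independent experiments, mean ± SD.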

Series [16] deals with RAW264.7. Nature of the series: Inhibition of LPS-induced COX2 expression in mouse RAW264.7 cells at 10 to 100 uM incubated for 24 hrs post LPS induction by ELISA. Type of series: functional, cell-based. In outline:
as §1

In general, IC50 refers to the concentration needed to halve the response being measured. For the compound `CC(C)Cc1ccc(C(C)C(=O)Oc2ccc(C(N)=S)cc2)cc1` (configuration not stated), the outcome in series [1] and in series [13] was Active. For the same compound, the Activity result is “Toxic” in series [2]; “Dose-dependent effect” in [3]; “Toxic” in series [5]; “Dose-dependent effect” in series [6]; “Non-Toxic” in series [7]; “Dose-dependent effect” in series [8]. The Activity result in series [10] is “Non-Toxic”; in series [11], “Dose-dependent effect”; in series [14] it was “Non-Toxic”. Further, the figures for the IC50 in series [4] and in series [9] were 89.3 µM and 0.221 mM, respectively. In series [12], the “fold change (FC)” value was over 3. Also, in series [15], the inhibition entry is “Dose-dependent effect”. Further, the inhibition result in [16] is “Active”.
For the compound `CC(=O)Nc1ccc(OC(=O)CCCCC2CCSS2)cc1` (configuration not stated), the result in series [1] and in series [13] was Active. Besides, the Activity result in series [2] is “Toxic”; in series [3] it was “Dose-dependent effect”; in series [5] it was “Toxic”; in series [6], “Dose-dependent effect”; in series [7] it was “Non-Toxic”; in series [8], “Dose-dependent effect”. Further, the Activity entry is “Non-Toxic” in [10], “Dose-dependent effect” in series [11] and “Non-Toxic” in series [14]. In addition, the IC50 in series [4] was determined as 966 µM; in series [9] it was 1.79 mM. Besides, in [12], the “fold change (FC)” value is “<=2”. Further, the inhibition result in [15] was “Dose-dependent effect”. In addition, in [16], the inhibition entry was “Active”.
